Compounds with a hit are over-represented: about 2.9% of the library has one in this group of screens.
SF1 activator = SF-1 (human) activation; Q13285; CHO-K1 Gal4-SF-1 LBD luciferase reporter; % increase over DMSO SF-1-specific signal; AID 522; activation, % at 10 µM; 65,000 tested, 1.9% active;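 active = activation above the mean activation of all tested compounds plus 3 SD, cut at about 50% in these data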
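Material: Gal4–SF-1 LBD one-hybrid luciferase reporter in CHO-K1 cells | Amount: 4,000 cells per well | Compound dosing: 10 µM single point, 1% DMSO | Schedule: 20 h compound treatment, 37 °C | Measured by: SteadyLite luciferase luminescence | Evaluation: Percent activation versus DMSO | Control set: DMSO-treated SF-1-transfected cells as negative, DMSO-treated mock-transfected cells lacking SF-1 as background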
MT1-MMP txn act = MT1-MMP promoter transcription activation. 86,000 tested, 0.16% active. HT1080 MT1-MMP promoter luciferase reporter, luminescence, overnight; stronger effect = higher value. AID 750. activation factor at 10 µM;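 active = activation factor of at least 2 for MT1-MMP transcription at 10 µM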
Jurkat tox 60K = reduces viability or proliferation of Jurkat cells; Jurkat E6.1 viability, ATP luminescence, 48 h; inhibition, % at 4 µM; 56,000 tested, 1.2% active;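 active = inhibition above the mean inhibition of all tested compounds plus 3 SD, cut at about 28% in these data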
RORA act = activates the human nuclear receptor RORA. activation, % at 10 µM. AID 560. CHO-K1 Gal4-RORA LBD luciferase reporter, luminescence; percent increase over mock-subtracted basal signal. 65,000 tested, 1.5% active;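 active = activation above the mean of all tested compounds plus 3 SD, cut at about 49% in these data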;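 also: 0% = DMSO-treated RORA cells and 100% = added signal equal to DMSO minus mock-transfected cells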
Target sequence (P35398 whole entry, looked up, the tested form may be a part): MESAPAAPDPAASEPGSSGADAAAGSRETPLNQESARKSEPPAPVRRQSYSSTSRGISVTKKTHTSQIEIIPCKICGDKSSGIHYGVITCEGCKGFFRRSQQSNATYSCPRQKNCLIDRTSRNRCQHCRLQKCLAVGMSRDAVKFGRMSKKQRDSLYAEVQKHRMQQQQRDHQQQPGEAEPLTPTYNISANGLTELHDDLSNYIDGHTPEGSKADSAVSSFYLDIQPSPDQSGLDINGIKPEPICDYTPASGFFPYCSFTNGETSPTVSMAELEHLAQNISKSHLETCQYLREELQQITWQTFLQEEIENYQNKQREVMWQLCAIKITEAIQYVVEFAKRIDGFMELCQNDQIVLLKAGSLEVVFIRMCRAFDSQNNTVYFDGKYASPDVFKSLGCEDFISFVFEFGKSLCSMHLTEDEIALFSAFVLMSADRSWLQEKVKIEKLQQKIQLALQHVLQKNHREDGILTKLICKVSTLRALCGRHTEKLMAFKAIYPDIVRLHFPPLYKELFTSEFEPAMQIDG
HEK293 NFkB inh = inhibitors of the PMA/ionomycin-induced NF-kB reporter in HEK293 cells; HEK-293 NF-kB luciferase reporter, luminescence; inhibition, % at 3 µM; 62,000 tested, 0.21% active;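 active = inhibition above the mean of all tested compounds plus 3 SD, cut at about 40% in these data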;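 also: 0% = stimulated DMSO wells and 100% = 10 µM reference inhibitor 5653914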
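Material: HEK-293 cells with stable firefly luciferase reporter driven by four HIV NF-kB elements / Also added: PMA plus ionomycin mix as NF-kB-activating stimulus / Compound dosing: 3 µM once, 0.30% DMSO / Times: 1 h pretreatment, 16 h stimulation, 37 °C / Signal: luminescence / Evaluation: per-plate % inhibition versus controls / Benchmarks: DMSO and 10 µM reference inhibitor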
Numbers without * were called inactive; / = no result shown.

SMILES	SF1 activator	MT1-MMP txn act	Jurkat tox 60K	RORA act	HEK293 NFkB inh
COc1ccccc1C1CC(=O)Nc2cc3c(cc21)OCCO3 (centres undefined)	28.3	0.5	91.7*	12.3	32.2
COc1cc(CN2CCN(c3cccc(Cl)c3)CC2)cc(OC)c1OC	44.5	0.8	80.7*	22.0	21.1
O=C(Nc1ccccc1)OCCOc1ccccc1	17.9	1.4	0.4	23.7	-30.8
O=C(CSc1nnc(-c2cccs2)n1-c1cccc(Cl)c1)c1cccc2c1OCCO2	/	1.1	/	/	/
O=C(CSc1nnnn1-c1ccccc1)NC(=O)Nc1ccc2c(c1)OCCO2	71.8*	1.6	/	52.5*	-9.3
Cc1cnc(C(=O)Nc2nnc(C(C)C)s2)cn1	68.5*	1.6	0.2	32.9	-25.7
N#Cc1c(/N=C/c2cc(Br)cs2)sc2c1CCC2	/	2.2*	/	/	/
CCCn1c(NC(=O)c2ccc(C)cc2)nc2ccccc21	32.4	1.6	5.4	19.1	-2.4
CN(C)S(=O)(=O)N1CCN(S(=O)(=O)c2ccc(F)cc2)CC1	-3.0	1.1	-6.5	-6.1	17.2
Cc1ccc2oc(-c3cccc(NC(=O)C4CCCO4)c3)nc2c1 (centres undefined)	45.9	1.4	-7.5	30.9	-26.9
CC(C)(O)c1cc(=O)sc2nc3ccccc3n12	53.4*	1.2	/	71.1*	-18.8
Cc1ccc(-n2cc(-c3ccccc3)[nH]c2=O)cc1F	86.8*	1.4	-2.5	39.9	-12.2
COc1ccc(C(=O)c2ccc(N(C)C)cc2)c(OC)c1	17.4	/	81.4*	26.4	32.3
CSc1cccc(NS(=O)(=O)c2ccc3c(c2)oc(=O)n3C)c1	-0.6	1	9.1	18.9	9.2
COc1c(C)cccc1C(=O)Nc1ccc(N2CCOCC2)c(Cl)c1	/	2.2*	/	/	/
COC(=O)c1[nH]c2cc(C)ccc2c1NC(=O)CN1CCCc2ccccc21	14.3	2.2*	2.6	7.7	-6.0
CCCC(=O)Nc1nc2ccc(OCC)cc2s1	50.5*	1.5	-4.9	49.1*	-33.4
c1ccc2nc3c(nc2c1)sc1nc2ccccc2n13	6.2	1	-3.3	-12.8	10.2
CCCn1c(NC(=O)C2CCN(S(=O)(=O)c3cccs3)CC2)nc2ccccc21	-19.9	1	83.5*	7.9	10.5
CCc1nnc(NC(=O)CSc2nc(C)c3c(c2C#N)CCCC3)s1	54.6*	1.2	/	-9.3	/
O=C(Oc1ccc(-c2ccccc2)cc1)N1CCCCC1	71.7*	1.2	-1.8	85.9*	-15.5
CCOc1ccc(N2C(=O)c3ccccc3C2O)cc1 (centres undefined)	69.4*	1.2	-3.6	11.0	-16.7
CN(CC(=O)NCc1ccc2c(c1)OCO2)S(=O)(=O)c1ccc(Br)s1	-0.6	/	/	-4.6	-3.3
CC(=O)c1c(N2CCCC2)[nH]c(-c2ccccc2)nc1=S	/	1.1	/	/	/
CCOC(=O)C1=C(C)N(CCCCCC(=O)O)C(=O)NC1c1cccc(Cl)c1Cl (centres undefined)	/	1.2	/	/	/
SMILES	SF1 activator	MT1-MMP txn act	Jurkat tox 60K	RORA act	HEK293 NFkB inh
Cc1ccnc(NC(=O)CCCOc2cc(=O)n(C)c3ccccc23)c1	-59.0	1.1	88.8*	-56.7	6.8
COc1ccc(CCNC(=O)CN2CCN(c3cccc(Cl)c3)CC2)cc1OC	-24.3	1.1	0.6	-19.9	12.6
COc1ccc(CCNC(=O)c2ccc(NS(=O)(=O)c3c(C)noc3C)cc2)cc1OC	8.4	1.1	-5.8	-11.6	3.9
Cc1cc(C)n(-c2nnc3n2N=C(c2c[nH]c4ccccc24)CS3)n1	30.7	1.2	57.1*	0.7	5.5
CCN(CC)CCCNC(CC(=O)O)C(=O)O (centres undefined)	-19.3	1.2	-5.7	-0.2	16.5
c1cncc(C2Nc3ccccc3-c3nc4ccccc4n32)c1 (centres undefined)	38.1	/	/	58.0*	-21.4
O=C(c1cccs1)N1CCN(S(=O)(=O)N2CCCCC2)CC1	6.6	1.1	-5.6	2.0	10.9
COC(=O)c1[nH]c2ccc(Br)cc2c1NC(=O)CN1CCCc2ccccc21	/	1.3	/	/	/
COc1ccc(CCNCc2csc3nc4ccccc4n23)cc1OC	0.1	1	46.0*	-30.1	19.0
COc1ccccc1-n1cnc(N)c1C(C)=O	11.2	1.1	-3.8	-2.5	14.6
O=C(Cn1cccc1)NCc1cccs1	-0.3	1	-2.0	-15.2	6.1
O=C(/C=C/Nc1ccc(F)c(Cl)c1)c1ccco1	55.3*	1.7	-6.8	62.5*	-23.7
